Experimental data from article PMC8165011 (European journal of medicinal chemistry, 2021).
In brackets after ≈: the same amount, converted by molar mass. Like-named read-outs stand apart in the source and are kept apart here.

What was measured:
Format in all cases: cell-based
[1] = test system: S. aureus ATCC 700699 (Sa99); experiment: MIC assay; conditions: for MIC Sa99: S. aureus ATCC 700699
[2] = test system: Bacillus subtilis ATCC 6623 (Bs); experiment: MIC assay
[3] = test system: S. aureus ATCC 33591 (Sa91); experiment: MIC assay
[4] = test system: vancomycin-resistant E. faecium ATCC 700221 (Ef21); experiment: MIC assay
[5] = test system: S. aureus ATCC 33592 (Sa92); experiment: MIC assay
[6] = test system: S. epidermidis ATCC 700296 (Se); experiment: MIC assay
[7] = test system: antibiotic susceptible E. faecalis ATCC 29212 (Ef12); experiment: MIC assay; conditions: for MIC Efl2: E. faecalis ATCC 29212; for MIC: Enterococcus faecalis, ATCC29212, read-out: MIC Efl2
[8] = test system: S. aureus ATCC 25923 (Sa23), antibiotic susceptible; experiment: MIC assay
[9] = test system: S. aureus BAA-2312 (Sa12), antibiotic-resistant; experiment: MIC assay
[10] = test system: tested Gram-positive strains; experiment: MIC assay, summary over the tested Gram-positive strains; conditions: for antimicrobial activity (in words): tested Gram-positive strains
Outline: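 CLSI standard broth microdilution. Test compound started at 50 µg/ml and serially diluted 2-fold. Run in triplicate.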

[11] = test system: S. aureus ATCC 700699 (MRSA) stationary phase persister cells; experiment: Persister cell killing assay; conditions: 64xMIC
[12] = test system: S. aureus clinical isolates (MSSA, MRSA); experiment: MIC against clinical isolates of S. aureus; conditions: Staphylococcus aureus, MRSA|MSSA
[13] = test system: E. faecalis clinical isolates (VRE); experiment: MIC against clinical isolates of E. faecalis; conditions: Enterococcus faecalis, VRE
[14] = test system: E. faecium clinical isolates (VRE); experiment: MIC against clinical isolates of E. faecium; conditions: Enterococcus faecium, VRE
[15] = test system: S. aureus ATCC 700699 (MRSA); experiment: Multistep; conditions: within two weeks of the start
[16] = test system: S. aureus ATCC 25923 (MSSA); experiment: Multistep
[17] = test system: S. aureus and E. faecalis biofilms; experiment: Biofilm inhibition and destruction at 4x and 8xMIC; conditions: 4x and 8xMIC (data not shown)

## 4-[4-[(3-chloroanilino)methyl]-3-(p-tolyl)pyrazol-1-yl]benzoic acid [Compound 44]
[1]
  MIC Sa99: 0.78 µg/mL
[2]
  MIC Bs: 0.78 µg/mL
[3]
  MIC Sa91: 0.78 µg/mL
[4]
  MIC Ef21: 0.78 µg/mL
[5]
  MIC Sa92: 1.56 µg/mL
[6]
  MIC Se: 3.12 µg/mL
[7]
  MIC Efl2: 12.5 µg/mL
[8]
  MIC Sa23: 1.56 µg/mL
[9]
  MIC Sal2: 1.56 µg/mL

## O=C(O)c1ccc(-n2cc(CNc3cccc(C(F)(F)F)c3)c(-c3ccc(C(F)(F)F)cc3)n2)cc1 [Compound 48, 4-[4-[[3-(trifluoromethyl)anilino]methyl]-3-[4-(trifluoromethyl)phenyl]pyrazol-1-yl]benzoic acid]
[10]
  antimicrobial activity (in words): potent activity
[1]; Staphylococcus aureus, ATCC700699, read-out: MIC Sa99
  MIC: 0.39 µg/mL (≈ 0.772 µM)

## CNC(C)C1CCC(N)C(OC2C(N)CC(N)C(OC3OCC(C)(O)C(NC)C3O)C2O)O1 (stereo not drawn) [gentamicin, reference compound]
[11]
  effect on viability of MRSA persisters (in words): did not affect the viability

## 4-[4-[(4-fluoroanilino)methyl]-3-(p-tolyl)pyrazol-1-yl]benzoic acid [Compound 43]
[1]
  MIC Sa99: 6.25 µg/mL
[2]
  MIC Bs: 1.56 µg/mL
[3]
  MIC Sa91: 6.25 µg/mL
[4]
  MIC Ef21: 6.25 µg/mL
[5]
  MIC Sa92: 12.5 µg/mL
[6]
  MIC Se: 12.5 µg/mL
[7]
  MIC Efl2: 25 µg/mL
[8]
  MIC Sa23: 6.25 µg/mL
[9]
  MIC Sal2: 3.12 µg/mL

## Cc1ccc(NCc2cn(-c3ccc(C(=O)O)cc3)nc2-c2ccc(C(F)(F)F)cc2)cc1Cl [Compound 58, 4-[4-[(3-chloro-4-methyl-anilino)methyl]-3-[4-(trifluoromethyl)phenyl]pyrazol-1-yl]benzoic acid]
[10]
  antimicrobial activity (in words): inhibited the growth of tested bacteria efficiently

## O=C(O)c1ccc(-n2cc(CNc3cc(Cl)c(O)c(Cl)c3)c(-c3ccc(C(F)(F)F)cc3)n2)cc1 [Compound 78, 4-[4-[(3,5-dichloro-4-hydroxy-anilino)methyl]-3-[4-(trifluoromethyl)phenyl]pyrazol-1-yl]benzoic acid]
[10]
  antimicrobial activity (in words): inactivity

## O=C(O)c1ccc(-n2cc(CNc3ccc(Br)c(C(F)(F)F)c3)c(-c3ccc(C(F)(F)F)cc3)n2)cc1 [Compound 63, 4-[4-[[4-bromo-3-(trifluoromethyl)anilino]methyl]-3-[4-(trifluoromethyl)phenyl]pyrazol-1-yl]benzoic acid]
[7]
  MIC: 1.56 µg/mL (≈ 2.67 µM)

## Cc1onc(-c2ccccc2)c1C(=O)N[C@@H]1C(=O)N2[C@@H]1SC(C)(C)[C@@H]2C(=O)O [Oxa, Oxacillin]
[12]; S. aureus 1088064, MRSA
  MIC: 64 µg/mL (≈ 159 µM)
[12]; S. aureus 1088610, MRSA
  MIC: 64 µg/mL (≈ 159 µM)
[12]; S. aureus 1088888, MRSA
  MIC: > 64 µg/mL
[12]; S. aureus 1089106, MRSA
  MIC: 64 µg/mL (≈ 159 µM)
[13]; E. faecalis 1088051, VRE
  MIC: 64 µg/mL (≈ 159 µM)
[13]; E. faecalis 1091563, VRE
  MIC: 64 µg/mL (≈ 159 µM)
[13]; E. faecalis 1091720, VRE
  MIC: 64 µg/mL (≈ 159 µM)
[13]; E. faecalis 1094112, VRE
  MIC: > 64 µg/mL
[13]; E. faecalis 1100440, VRE
  MIC: > 64 µg/mL
[14]; E. faecium 1088168, VRE
  MIC: > 64 µg/mL
[14]; E. faecium 1088228, VRE
  MIC: > 64 µg/mL
[14]; E. faecium 1088925, VRE
  MIC: > 64 µg/mL
[14]; E. faecium 1089544, VRE
  MIC: > 64 µg/mL
[14]; E. faecium 1091282, VRE
  MIC: > 64 µg/mL

## NS(=O)(=O)c1ccc(NCc2cn(-c3ccc(C(=O)O)cc3)nc2-c2ccc(C(F)(F)F)cc2)cc1 [Compound 49, 4-[4-[(4-sulfamoylanilino)methyl]-3-[4-(trifluoromethyl)phenyl]pyrazol-1-yl]benzoic acid]
[10]
  antimicrobial activity (in words): almost eliminated the activity

## O=C(O)c1ccc(-n2cc(CNc3cc(F)c(C(F)(F)F)cc3F)c(-c3ccc(C(F)(F)F)cc3)n2)cc1 [Compound 76, 4-[4-[[2,5-difluoro-4-(trifluoromethyl)anilino]methyl]-3-[4-(trifluoromethyl)phenyl]pyrazol-1-yl]benzoic acid]
[7]
  MIC: 3.12 µg/mL (≈ 5.76 µM)

## O=C(O)c1ccc(-n2cc(CNc3ccc(Br)cc3)c(-c3ccc(C(F)(F)F)cc3)n2)cc1 [Compound 47, 4-[4-[(4-bromoanilino)methyl]-3-[4-(trifluoromethyl)phenyl]pyrazol-1-yl]benzoic acid]
[10]; read-out: MIC value as low as
  MIC: ≥ 0.78 µg/mL

## 4-[4-[(3-fluoroanilino)methyl]-3-(p-tolyl)pyrazol-1-yl]benzoic acid [Compound 42]
[1]
  MIC Sa99: 3.12 µg/mL
[2]
  MIC Bs: 1.56 µg/mL
[3]
  MIC Sa91: 3.12 µg/mL
[4]
  MIC Ef21: 6.25 µg/mL
[5]
  MIC Sa92: 3.12 µg/mL
[6]
  MIC Se: 6.25 µg/mL
[7]
  MIC Efl2: 25 µg/mL
[8]
  MIC Sa23: 3.12 µg/mL
[9]
  MIC Sal2: 3.12 µg/mL

## O=C(O)c1ccc(-n2cc(CNc3ccc(C(=O)O)c(C(F)(F)F)c3)c(-c3ccc(C(F)(F)F)cc3)n2)cc1 [Compound 67, 4-[[1-(4-carboxyphenyl)-3-[4-(trifluoromethyl)phenyl]pyrazol-4-yl]methylamino]-2-(trifluoromethyl)benzoic acid]
[10]
  antimicrobial activity (in words): eliminated the activity

## O=C(O)c1ccc(-n2cc(CNc3ccc(N4CCOCC4)c(C(F)(F)F)c3)c(-c3ccc(C(F)(F)F)cc3)n2)cc1 [Compound 68, 4-[4-[[4-morpholino-3-(trifluoromethyl)anilino]methyl]-3-[4-(trifluoromethyl)phenyl]pyrazol-1-yl]benzoic acid]
[10]
  antimicrobial activity (in words): highly potent

## O=C(O)c1ccc(-n2cc(CNc3ccccc3)c(-c3ccc(C(F)(F)F)cc3)n2)cc1 [Compound 41, 4-[4-(anilinomethyl)-3-[4-(trifluoromethyl)phenyl]pyrazol-1-yl]benzoic acid]
[10]; read-out: MIC value as low as
  MIC: ≥ 3.12 µg/mL

## O=C(O)c1ccc(-n2cc(CNc3cccc(OC(F)(F)F)c3)c(-c3ccc(C(F)(F)F)cc3)n2)cc1 [Compound 50, 4-[4-[[3-(trifluoromethoxy)anilino]methyl]-3-[4-(trifluoromethyl)phenyl]pyrazol-1-yl]benzoic acid]
[10]; read-out: MIC values
  MIC: 0.78 to 3.12 µg/mL (≈ 1.5 to 5.99 µM)

## 4-[4-[(4-chloroanilino)methyl]-3-(p-tolyl)pyrazol-1-yl]benzoic acid [Compound 45]
[1]
  MIC Sa99: 1.56 µg/mL
[2]
  MIC Bs: 0.78 µg/mL
[3]
  MIC Sa91: 1.56 µg/mL
[4]
  MIC Ef21: 1.56 µg/mL
[5]
  MIC Sa92: 1.56 µg/mL
[6]
  MIC Se: 3.12 µg/mL
[7]
  MIC Efl2: 6.25 µg/mL
[8]
  MIC Sa23: 1.56 µg/mL
[9]
  MIC Sal2: 1.56 µg/mL

## O=C(O)c1cn(C2CC2)c2cc(N3CCNCC3)c(F)cc2c1=O [ciprofloxacin]
[15]
  fold more resistant: 16 fold
[16]
  passage at which resistance started to develop: 7 passage
[16]; within two weeks of the start
  fold more resistant: 16 fold

## O=C(O)c1ccc(-n2cc(CNc3cccc(Br)c3)c(-c3ccc(C(F)(F)F)cc3)n2)cc1 [Compound 46, 4-{4-[(3-bromoanilino)methyl]-3-[4-(trifluoromethyl)phenyl]-1H-pyrazol-1-yl}benzoic acid]
[10]; read-out: MIC value as low as
  MIC: ≥ 0.78 µg/mL

## O=C(O)c1ccc(-n2cc(CNc3ccc(Br)c(Cl)c3F)c(-c3ccc(C(F)(F)F)cc3)n2)cc1 [Compound 75, 4-[4-[(4-bromo-3-chloro-2-fluoro-anilino)methyl]-3-[4-(trifluoromethyl)phenyl]pyrazol-1-yl]benzoic acid]
[17]
  biofilm inhibition and destruction: > 95%
[7]
  MIC: 1.56 µg/mL (≈ 2.74 µM)
